Assay outcomes from PubChem.
MC4R antag cAMP – MC4R antagonists of cAMP signaling, primary screen, cell-based, TR-FRET, antagonist arm of biased-ligand search; Melanocortin receptor 4 (Homo sapiens), P32245; MC4R-expressing cells, MTII-stimulated cAMP, LANCE TR-FRET; inhibition, % at 6.5 µM; 360,000 tested, 0.48% active;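 active = inhibition above its plate's cutoff, the mean of tested wells on that plate plus 3 SD, cut at about 29% in these data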
Target sequence (P32245 whole entry, looked up): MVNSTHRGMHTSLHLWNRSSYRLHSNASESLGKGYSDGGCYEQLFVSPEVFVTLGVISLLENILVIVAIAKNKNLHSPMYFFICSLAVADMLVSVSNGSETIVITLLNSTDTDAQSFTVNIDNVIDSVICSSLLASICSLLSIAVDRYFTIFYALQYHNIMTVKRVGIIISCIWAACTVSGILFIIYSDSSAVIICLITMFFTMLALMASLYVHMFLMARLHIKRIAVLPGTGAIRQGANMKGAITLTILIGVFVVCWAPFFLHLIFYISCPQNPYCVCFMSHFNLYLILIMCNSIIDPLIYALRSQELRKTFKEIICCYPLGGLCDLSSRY
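system = U2OS cells with stable human MC4R expression | also added = Melanotan II challenge after compound preincubation | dosing = one concentration, 6.5 µM nominal | incubation = compound 30 min, challenge 1 h, detection 1 h | measured by = TR-FRET with Eu-cAMP and labeled anti-cAMP, 671 nm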
TAAR1 antagonist – human TAAR1 antagonists, primary screen, Fluo-8 calcium fluorescence, CHO RD-HGA16 cells | Trace amine-associated receptor 1 (Homo sapiens), Q96RJ0 | antagonist | inhibition, % at 3 µM | 360,000 tested, 1.5% active | AID 624466, 2012;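 active = inhibition above a per-plate cutoff, the mean inhibition of test compounds on that plate plus 3 SD, cut at about 49% in these data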
Target sequence (Q96RJ0 whole entry, looked up): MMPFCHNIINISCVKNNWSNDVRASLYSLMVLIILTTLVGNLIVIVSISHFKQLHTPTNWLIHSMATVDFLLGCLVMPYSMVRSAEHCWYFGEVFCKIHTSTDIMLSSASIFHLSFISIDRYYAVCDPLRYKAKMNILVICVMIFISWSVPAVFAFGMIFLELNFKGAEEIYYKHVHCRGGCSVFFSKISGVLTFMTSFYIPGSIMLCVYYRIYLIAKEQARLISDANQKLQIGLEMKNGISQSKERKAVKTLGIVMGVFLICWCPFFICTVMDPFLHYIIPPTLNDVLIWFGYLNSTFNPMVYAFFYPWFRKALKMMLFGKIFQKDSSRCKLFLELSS
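Test system – hTAAR1-expressing CHO RD-HGA16 cells, Gα16-coupled · Also added – β-PEA at EC80 concentration, post-compound challenge · Compound – 3 µM, single point · Incubation – dye loading 75 min at 37 °C, then 30 min room temperature · Measured by – Fluo-8 intracellular calcium dye fluorescence, real-time kinetic reads · Benchmarks – vehicle and agonist controls · Replicates – singlicate, one well per test compound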
TAAR1 ag – human TAAR1 agonists, primary screen, Fluo-8 calcium fluorescence, CHO RD-HGA16 cells. Trace amine-associated receptor 1 (Homo sapiens), Q96RJ0. vehicle wells 0%, saturating PEA agonist 100%. activation, % at 3 µM. 360,000 tested, 0.99% active;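 active = activation above the mean activation of all test compounds in the run plus 3 SD, cut at about 38% in these data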
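Test system: RD-HGA16 (CHO) cells co-expressing Gα16 and hTAAR1; dosing: one-point dosing at 3 µM (nominal); timing: 17-24 h seeding, 75 min 37 °C dye, 30 min RT; signal: kinetic Fluo-8 calcium fluorescence; read-out basis: % activation relative to PEA EC100 response; controls: DMSO and PEA EC100; replicates: n 1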
HTR2A ag – mouse Htr2a agonists via beta-arrestin recruitment, primary screen, cell-based, luminescence; activation, % at 7.6 µM; 5-hydroxytryptamine receptor 2A (Mus musculus), P35363; CHO-K1 mHTR2A beta-arrestin complementation; percent of 30 µM serotonin response; AID 624169, 2012; 360,000 tested, 0.66% active;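 active = activation above a run cutoff, the mean activation of all tested compounds plus 3 SD, cut at about 14% in these data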
B2AR ag – beta2AR agonists driving receptor internalization, primary screen, cell-based, FAP fluorogen, flow cytometry; response, % (no concentration beside the values); 340,000 tested, 0.43% active; Am2.2-beta2AR cells; AID 504454, 2011;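 active = response above a set limit, near 3 SD of response in nonfluorescent compounds, cut at about 42% in these data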
MC4R ag barr – MC4R agonists recruiting beta-arrestin, primary screen, cell-based, luminescence, agonist arm of biased-ligand search; activation, % at 8.9 µM; U2OS MC4R beta-arrestin complementation; percent of melanotan II response, DMSO zero; Melanocortin receptor 4 (Homo sapiens), P32245; 360,000 tested, 0.98% active;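 active = activation above a per-plate cutoff, the mean activation of sample wells on that plate plus 3 SD, cut at about 8% in these data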
Hits are given with their value; 0 = inactive; - = no result given. In the library only some 4.3% were active in any assay of this set; here they are far more common.

SMILES | MC4R antag cAMP | TAAR1 antagonist | TAAR1 ag | HTR2A ag | B2AR ag | MC4R ag barr
COc1ccccc1NC(=O)c1cc2c(CO)cnc(C)c2oc1=Nc1ccc(OC)c(OC)c1 | 0 | 0 | 0 | 0 | 49 | 0
Cn1nc(CC(=O)NCc2ccc(C(F)(F)F)cc2)c2ccccc2c1=O | 0 | 52 | 0 | 0 | 0 | 0
O=C(C[C@H]1C/C=C\C[C@H](NC(=O)OCC2c3ccccc3-c3ccccc32)C(=O)O[C@H](c2ccccc2)CNC1=O)N[C@H](CO)Cc1ccccc1 | 0 | - | - | 0 | 0 | 26
COc1ccc2c(c1)c1ccc3c(c1n2C)C(=O)C=CC3=O | 0 | 0 | 0 | 0 | 96 | 0
CCN(CC(=O)NCc1ccc(F)cc1)C(=O)/C=C/c1ccc(S(=O)(=O)N(CC)CC)cc1 | 0 | 0 | 0 | 0 | 0 | 0
Cc1ccc(-n2sc3cc(F)ccc3c2=O)c(C)c1 | 0 | 0 | 48.6 | 0 | - | 8.8
O=C1CCCN1CCC(=O)N1CCCC(N2CCN(c3ccccc3F)CC2)C1 (configuration not stated) | 0 | 0 | 0 | 0 | 0 | 0
Cc1nc2ccc(NC(=O)c3cc(S(=O)(=O)N(C)c4ccccc4)ccc3Cl)cc2s1 | 0 | 0 | 0 | 0 | 0 | 0
CCOC(=O)C1=C(COC(=O)CNS(=O)(=O)c2ccc(NC(C)=O)cc2)NC(=O)NC1C (configuration not stated) | 0 | 0 | 0 | 0 | 0 | 0
CC(=O)C1=C(C)N(Cc2ccc(F)cc2)C(=S)NC1c1ccccc1 (configuration not stated) | - | 0 | 0 | - | - | -
Cc1ccc(S(=O)(=O)N[C@@H](Cc2ccccc2)C(=O)CCl)cc1 | 0 | 0 | 0 | 0 | 53.5 | 0
O=C(/C=C/c1ccccc1Cl)Nc1cccc(S(=O)(=O)NC2=NCCCCC2)c1 | 0 | 0 | 0 | 0 | 0 | 0
CC1=C(C(=O)N(C)C)CC(CC(=O)NCCc2ccccn2)C(=O)N1Cc1ccc(F)cc1 (configuration not stated) | 0 | 0 | 41 | 0 | - | 0
O=C(COC(=O)c1cc(-c2cccs2)nn1-c1ccccc1)Nc1ccc(F)c([N+](=O)[O-])c1 | 0 | 49 | 0 | 0 | 0 | 0
O=C(NCc1ccc(F)cc1)c1cc(-c2ccco2)on1 | 0 | 0 | 37.7 | 0 | 0 | 0
COc1ccc2c(c1)c1ncn(CCN3CCCC3)c(=O)c1n2C | 0 | 0 | 0 | 0 | 0 | 0
Cc1cc(C(=O)CSc2nnnn2-c2ccccc2)c(C)n1CC1CCCO1 (configuration not stated) | 0 | 0 | 0 | 0 | 0 | 0
COc1cc(/C=C2\SC(=Nc3ccccc3)NC2=O)cc(Cl)c1O | 0 | 62 | 75 | 0 | 0 | 0
CC1CN(CC(O)COc2ccc(C#N)cc2)CCN1CC(O)COc1ccc(C#N)cc1 (configuration not stated) | 0 | 0 | 0 | 0 | 0 | 0
CC(C)(C)c1ccccc1NC(=O)Nc1nc(C(N)c2ccccc2Cl)cs1 (configuration not stated) | 0 | 0 | 44.2 | 0 | - | 0
COc1cccc(/C=N/Nc2nc3ccccc3n3cnnc23)c1 | 0 | 0 | 0 | 0 | 0 | 0
O=C(NCCc1ccccc1)c1cccs1 | 0 | 0 | 0 | 0 | 0 | 0
O=C1c2ccccc2/C(=C\c2ccc(O[C@@H]3CCCCO3)cc2)N1c1ccccc1 | - | 0 | 0 | - | - | -
COc1ccc(NS(=O)(=O)c2ccc(NC(=O)Cc3cccs3)cc2)cc1 | 0 | 0 | 41 | 0 | 0 | 0
COc1ccccc1OCCNC(=O)CN(c1cccc(C)c1)S(=O)(=O)c1ccccc1 | 0 | 49 | 0 | 0 | 0 | 0
SMILES | MC4R antag cAMP | TAAR1 antagonist | TAAR1 ag | HTR2A ag | B2AR ag | MC4R ag barr
O=C(CNC(=O)c1ccc2c(c1)OCO2)N/N=C(Br)/C=C/c1ccccc1 | 0 | 0 | 41 | 0 | 0 | 0
Cc1cc(C)c(C)c(C(=O)CSc2nnc(-c3ccc4[nH]c(C)c(C)c4c3)o2)c1C | 0 | 69 | 0 | 0 | 0 | 0
CC[C@H](C)C(C(=O)N1CCN(C(=O)OC(C)(C)C)CC1)n1cc(C(CC(C)C)NC(=O)OC(C)(C)C)nn1 (some centres not stated) | 0 | 0 | 0 | 0 | 0 | 0
Cc1ccc(OCC(=O)NCCNC(=O)c2cnccn2)cc1C | 0 | 0 | 0 | 0 | 0 | 0
CCOC(=O)C(N)CSC1CC(=O)N(CCc2ccccc2)C1=O (configuration not stated) | 0 | 0 | 0 | 0 | 0 | 0
Cc1ccc(C)c(NS(=O)(=O)c2cc(C(=O)N3CCc4ccccc4C3)ccc2Cl)c1 | 0 | 0 | 0 | 0 | 0 | 0
CC(C)(Cc1ccc(O)cc1)NC(=O)CC(=O)N/N=C/c1ccc([N+](=O)[O-])cc1 | 0 | 0 | 0 | 0 | 0 | 0
O=c1cnn([C@@H]2O[C@H](CO)[C@@H](O)[C@H]2O)c(=O)[nH]1 | 0 | - | - | 22 | 0 | 0
Cc1ccc(S(=O)(=O)Nc2ccc(NC(=O)Nc3cccc(C(F)(F)F)c3)cc2)cc1 | 0 | 0 | 0 | 0 | 0 | 9.2
O=C(C1CCN(S(=O)(=O)c2cccc3nsnc23)CC1)N1CC=C(c2ccccc2)CC1 | 0 | 56 | 0 | 0 | 0 | 0
CCOC(=O)N1CCC(Nc2ncnc3c2cnn3-c2ccc(C)cc2C)CC1 | 0 | 0 | 0 | 15 | 0 | 0
CCN1C(=O)N[C@H]2C[C@@H](c3ccccc3)[C@@H](C)[C@@H](C(=O)N3CCCC3)C[C@H]21 | - | 0 | 0 | - | - | -
C=CCNC(=S)N/N=C/c1ccccc1OCCOc1ccccc1 | 0 | 0 | 0 | 0 | 0 | 8.9
CN(CC(=O)Nc1ccc(F)cc1)C(=O)c1cn(-c2ccccc2)nc1-c1cccs1 | 0 | 51 | 0 | 0 | 0 | 0
CC(C)(C)N1CC(C(=O)Nc2ccc(C#N)cc2)CC1=O (configuration not stated) | 0 | 0 | 0 | 0 | 0 | 0
COc1ccc(C(=O)CSc2nnc(CN3CCCCC3)n2-c2ccc(F)cc2)cc1 | 0 | 0 | 47.1 | 0 | 0 | 0
COc1ccc(C(CNC(=O)c2ccc(-c3ccccc3)cc2)N(C)C)cc1OC (configuration not stated) | 0 | 0 | 0 | 0 | 0 | 0
CC1CN(C(=O)COc2ccc3c(-c4ccccc4)cc(=O)oc3c2)CC(C)O1 (configuration not stated) | 0 | 0 | 0 | 0 | 0 | 0
COC(=O)C1=C(C)N(C)C(=NCc2ccc(OC)cc2)NC1c1cccc(Cl)c1 (configuration not stated) | - | 0 | 0 | - | - | -
Cc1ccc(C)c(-c2cc(C(=O)NNC(=S)NCC(C)C)c3ccccc3n2)c1 | 0 | 50 | 0 | 0 | 0 | 0
COc1cc(/C=C/C(=O)OC(C)C(=O)NC2CCCCC2C)cc(Cl)c1OC (configuration not stated) | 0 | 0 | 0 | 0 | 0 | 0
CCOc1ccc(CCN2C(=O)C(=O)N([C@@H](Cc3ccccc3)CN3CCC[C@H]3CN3C(=O)C(=O)NC[C@@H]3Cc3ccccc3)C[C@@H]2CC(C)C)cc1 | - | 0 | 0 | 0 | - | -
O=C(CC(=O)c1cc(Cl)ccc1O)c1ccccc1 | 0 | 0 | 0 | 0 | 0 | 0
